Bioassay records deposited in PubChem by several laboratories.
HCT116 PTEN-null = PTEN-deleted cell growth suppression; HCT116 PTEN-null viability, CellTiter-Glo, 60 h; hits give low values; 1.2% of 140,000 active; viability, % at 10 µM;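 active means viability at or below a set limit, 4 SD under the median of all tested compounds, cut at about 3.7% in these data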;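 further: PTEN knockout HCT116 line with beta catenin targeted HCT116 as companion control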
L major viab = inhibitors of Leishmania major promastigote growth. Leishmania major promastigotes, resazurin fluorescence viability. inhibition, % at 10 µM. 9% of 200,000 active. AID 1063; in the data active means inhibition above about 50%;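 further: promastigotes grown with compound for 44 hours at 28 °C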
bCat KO growth = beta-catenin-lacking colon tumor cell growth suppression; HCT116 beta-catenin knockout viability, CellTiter-Glo, 60 h; hits give low values; viability, % at 10 µM; 1.5% of 140,000 active; AID 818;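 active means viability at or under a set limit, the compound median less 4 SD, cut at about 6% in these data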;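 further: 0% = Hyamine 1622 control at 20 µM and 100% = untreated cell control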
PMI activator = activators of human phosphomannose isomerase; P34949; purified human PMI, coupled resazurin fluorescence, 20 min; hits give high values; 1 = vehicle control, 0 substrate-free wells; activation factor at 20 µM; 0.005% of 190,000 active; AID 1214;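 active means activation factor of 2 or more at 20 µM, relative to plate controls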
Target sequence (P34949 whole entry, looked up): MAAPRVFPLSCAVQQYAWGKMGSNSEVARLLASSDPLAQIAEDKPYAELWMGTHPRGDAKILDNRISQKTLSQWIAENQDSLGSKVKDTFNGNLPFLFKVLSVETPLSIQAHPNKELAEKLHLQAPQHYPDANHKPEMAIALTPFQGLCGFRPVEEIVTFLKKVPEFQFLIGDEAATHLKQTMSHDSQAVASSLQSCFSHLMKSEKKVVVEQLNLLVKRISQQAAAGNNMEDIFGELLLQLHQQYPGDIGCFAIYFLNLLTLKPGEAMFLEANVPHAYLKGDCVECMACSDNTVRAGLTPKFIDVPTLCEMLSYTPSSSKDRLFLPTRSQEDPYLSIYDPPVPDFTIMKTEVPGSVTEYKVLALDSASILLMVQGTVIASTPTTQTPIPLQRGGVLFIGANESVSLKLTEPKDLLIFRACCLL
PMI act hi M6P = activators of human phosphomannose isomerase at near-saturating mannose 6-phosphate. P34949. coupled PMI enzyme assay, resazurin fluorescence, 20 min; hits give high values; 1 = untreated enzyme, 0 = substrate-free blank. activation factor at 20 µM. 0.34% of 190,000 active;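 active means activation factor of 2 or more at 20 µM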
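assay system = human phosphomannose isomerase with PGI, G6PDH, diaphorase coupling enzymes | quantity = 15 ng/mL PMI | incubation = enzyme reaction with compound 20 min at room temperature | medium = HEPES pH 7.4 buffer with MgCl2 and Tween-20 | compound dosing = one concentration, 20 µM, in 1% DMSO | measured by = Diaphorase-driven resazurin-to-resorufin fluorescence, excitation 544, emission 590 nm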
* marks the source's active call; other numbers are inactive results. The list is not random: actives were taken first. Their share in the collection is about 9.6%.

Cc1cccc(C)c1N1CCN(c2ccc3nnc(C(F)(F)F)n3n2)CC1 was read as HCT116 PTEN-null 38, L major viab 60*, bCat KO growth 42, PMI activator 0.8 and PMI act hi M6P 0.9.
`COc1cccc(C(=O)c2sc(NC(C)C)nc2N)c1` gave HCT116 PTEN-null 4, L major viab 3, bCat KO growth 4.9*, PMI activator 0.9 and PMI act hi M6P 0.9.
Screening CC1CCN(CC(=O)NC(=O)NCc2ccccc2)CC1 returned HCT116 PTEN-null 96, L major viab -4, bCat KO growth 97, PMI activator 1.1 and PMI act hi M6P 1.1.
Screening COc1cc(S(=O)(=O)Nc2ccc(Br)cc2)ccc1N returned L major viab -1, PMI activator 1.1 and PMI act hi M6P 1.
Screening CC(=O)c1ccc(OCC(O)CN2CCN(CCN3C(=O)c4cccc5cccc(c45)C3=O)CC2)cc1 (configuration not stated) returned HCT116 PTEN-null 37, L major viab 91*, bCat KO growth 35, PMI activator 1.2 and PMI act hi M6P 1.2.
Screening CC(Nc1nc(-c2ccccc2)nc2ccccc12)c1ccccc1 (configuration not stated) returned L major viab 98*, PMI activator 1 and PMI act hi M6P 0.9.
For Cc1cc(NC(=O)CSc2nnc(-c3ccccc3)c(-c3ccccc3)n2)no1 the results were L major viab 22, PMI activator 1 and PMI act hi M6P 1.
CCOC(=O)C1(CC2CCCCO2)CCN(S(=O)(=O)c2cc(C)cs2)CC1 (configuration not stated) was read as L major viab 1, PMI activator 1 and PMI act hi M6P 0.9.
`Cc1cccc2cc(CN(CC3CCCO3)C(c3nnnn3Cc3ccco3)C(C)C)c(=O)[nH]c12` (configuration not stated) gave HCT116 PTEN-null 40, L major viab 50*, bCat KO growth 42, PMI activator 0.8 and PMI act hi M6P 0.9.
Screening CCNC(=S)NCc1ccco1 returned HCT116 PTEN-null 95, L major viab 59*, bCat KO growth 97, PMI activator 1 and PMI act hi M6P 1.
For C/C(=N\Nc1cc(Cl)nc(C)n1)c1ccc(C)cc1 the results were L major viab 5.
Screening Cc1cc(C)nc(SCCn2c(N(C)Cc3ccccc3)nc3c2c(=O)n(C)c(=O)n3C)n1 returned HCT116 PTEN-null 80, L major viab 78*, bCat KO growth 80, PMI activator 1 and PMI act hi M6P 1.
For CC(=O)c1ccc(N2CCN(C(=O)c3ccco3)C(C)C2)c(F)c1 (configuration not stated) the results were HCT116 PTEN-null 96, L major viab 64*, bCat KO growth 92, PMI activator 0.8 and PMI act hi M6P 0.9.
For CN(C)c1cc[n+](CC(=O)c2ccc(-c3ccccc3)cc2)cc1 the results were L major viab 100*, PMI activator 0.9 and PMI act hi M6P 0.9.
For Cc1ccccc1NC(=S)N1CCN(Cc2ccccc2)CC1 the results were HCT116 PTEN-null 93, L major viab -3, bCat KO growth 97, PMI activator 1 and PMI act hi M6P 1.
For CC(=O)Nc1ccc(S(=O)(=O)N(CCCN2CCOCC2)Cc2cccs2)cc1 the results were L major viab 13, PMI activator 1 and PMI act hi M6P 1.
Screening CCN1CCN(c2ncnc3c2sc(=S)n3-c2ccccc2)CC1 returned HCT116 PTEN-null 68, L major viab 52*, bCat KO growth 69, PMI activator 1 and PMI act hi M6P 0.9.
For Cc1c(CN2CCc3c([nH]c4ccccc34)C2CC(C)C)cnn1C (configuration not stated) the results were L major viab 11, PMI activator 1 and PMI act hi M6P 1.
Screening COc1cc(OC)c(OC)cc1C#N returned L major viab -9, PMI activator 1 and PMI act hi M6P 1.
Cc1[nH]c2ccccc2c1C(=O)C(=O)N1CCN(C(=O)c2ccco2)CC1 was read as L major viab 0, PMI activator 1 and PMI act hi M6P 1.1.
CC/C(C)=N/NC(=S)NCc1ccco1 was read as HCT116 PTEN-null 93, L major viab -2, bCat KO growth 93, PMI activator 1.2 and PMI act hi M6P 1.1.
